HKDC1 act = HKDC1 hexokinase activators, primary screen, biochemical, fluorescence, uHTS; recombinant HKDC1, G6PDH/diaphorase resazurin fluorescence; stronger effect = lower value; activity change, negative = activation, % at 20 µM; hit rate 0.056% among 340,000; AID 493187, 2011;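 active means activation of 40% or more at 20 µM, a change of -40% or lower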
Target sequence (Q2TB90 whole entry, looked up): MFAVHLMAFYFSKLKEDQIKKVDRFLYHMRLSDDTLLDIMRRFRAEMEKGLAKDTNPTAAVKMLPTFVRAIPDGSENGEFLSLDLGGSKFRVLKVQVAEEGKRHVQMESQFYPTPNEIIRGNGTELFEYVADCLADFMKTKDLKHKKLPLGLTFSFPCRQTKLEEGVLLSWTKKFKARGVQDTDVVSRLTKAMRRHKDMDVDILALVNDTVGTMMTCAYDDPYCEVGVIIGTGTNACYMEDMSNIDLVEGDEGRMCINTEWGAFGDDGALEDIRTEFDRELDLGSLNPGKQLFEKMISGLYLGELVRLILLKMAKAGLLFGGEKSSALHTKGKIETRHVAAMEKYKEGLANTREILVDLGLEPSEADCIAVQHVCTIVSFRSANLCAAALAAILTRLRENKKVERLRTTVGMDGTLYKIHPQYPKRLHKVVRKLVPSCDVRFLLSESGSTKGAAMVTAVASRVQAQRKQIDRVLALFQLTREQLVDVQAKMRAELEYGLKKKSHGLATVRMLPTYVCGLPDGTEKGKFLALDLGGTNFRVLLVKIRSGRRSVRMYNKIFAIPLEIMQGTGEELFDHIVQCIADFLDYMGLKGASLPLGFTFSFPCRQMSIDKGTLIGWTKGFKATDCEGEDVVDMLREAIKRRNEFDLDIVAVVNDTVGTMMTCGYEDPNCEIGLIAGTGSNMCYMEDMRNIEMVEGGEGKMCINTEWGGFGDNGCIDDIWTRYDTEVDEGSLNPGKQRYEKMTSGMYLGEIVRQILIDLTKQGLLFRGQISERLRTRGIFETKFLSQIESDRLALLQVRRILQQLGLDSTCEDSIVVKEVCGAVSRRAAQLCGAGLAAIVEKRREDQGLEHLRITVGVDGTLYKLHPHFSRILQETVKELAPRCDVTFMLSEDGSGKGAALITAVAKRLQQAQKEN
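Material – in-house human HKDC1 enzyme, G6PDH and diaphorase coupling enzymes · Input – HKDC1 at 5 µg/mL final · Buffer or medium – pH 8.0 Tris with MgCl2 · Dosing – single compound dose of 20 µM, 1% DMSO final · Incubation – 90 min, room temperature · Technique – resorufin fluorescence from 100 µM resazurin, NADP 1 mM, Ex 525/Em 613 nm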
Numbers without * were called inactive. Only a sample is shown.

SMILES	HKDC1 act
CCOC(=O)c1c(C)[nH]c(C2=NNC(=Nc3ccccc3OC)SC2)c1C	-165*
COc1cc(NC(=O)c2cnc(N)s2)cc(C(=O)Nc2cccc(C(F)(F)F)c2)c1	59
COc1cc(-c2ccc(Nc3ccccc3C(=O)O)c(OC)c2)ccc1Nc1ccccc1C(=O)O	42
CC1COCC(C)N1C1=C(Cl)C(=O)c2ccccc2C1=O (centres undefined)	38
COc1ccc(OC)c2[nH]c(=O)c(CCNC(=O)c3cc4ccccc4o3)cc12	38
COc1ccc2c(c1)c(=O)oc1c(C)c(OCc3cc(C(=O)O)oc3C)ccc12	79
O=C1C(N2CCOCC2)=C(n2nnc3ccccc32)C(=O)c2ccccc21	43
O=C(O)CSc1cc(NS(=O)(=O)c2ccc(Br)cc2)c2ccccc2c1O	59
O=C(CNC(=O)/C=C/c1ccco1)N=Nc1c(O)[nH]c2ccccc12	51
O=C(N/N=C/c1ccc(O)cc1O)/C(=C/c1ccccc1)CCO	-40*
COc1ccc(N=C2NN=C(c3ccc4c(c3)OCCO4)CS2)cc1	-84*
O=C(NCc1ccccn1)c1cc(S(=O)(=O)N2CCN(c3ccccc3)CC2)ccc1Cl	73
COc1ccc(C2=CC3=C(Br)C(=O)C(C)(OC(=O)C4CCCC4)C(=O)C3=CO2)cc1 (centres undefined)	53
CC1(OC(=O)C2CCCC2)C(=O)C=C2C=C(c3ccsc3)N(CCc3c[nH]c4ccccc34)C=C2C1=O (centres undefined)	35
COc1ccc(NC(=O)CSc2ccc(-c3ccco3)nn2)cc1OC	43
Cc1cccc(-n2c3nc(=O)[nH]c(=O)c-3cc3cc([N+](=O)[O-])ccc32)c1	42
Cc1ccccc1Nc1nc(N)nc(CSc2nnc3sc4ccccc4n23)n1	36
C/C(=N\NC(=O)c1c(C)nc2ccccn12)c1ccc(O)cc1O	-45*
CC(=O)NC1C(=O)N(CCN2CCOCC2)c2ccc(Br)cc21 (centres undefined)	81
CCOc1ccc2nc3cc(NCc4ccc(OC)cc4)ccc3c(N)c2c1	36
N#CC(C#N)=C1SC(=Nc2ccccc2)C(=Nc2ccccc2)N1c1ccccc1	-86*
CC(=NNC(=S)N1CC2CCC(CC2)C1)c1ccncn1	-54*
CC1=NOC(=O)/C1=C\c1ccc(-c2cc(Cl)ccc2Cl)o1	57
O=[N+]([O-])c1ccc(-c2csc(N/N=C/c3cccnc3)n2)cc1	36
Cn1c(SSc2ccc(-c3cccnc3)n2C)ccc1-c1cccnc1	-341*
SMILES	HKDC1 act
CC1(C)CC[C@]2(C(=O)n3ccnc3)CC[C@]3(C)[C@H](C(=O)C=C4[C@@]5(C)C=C(C#N)C(=O)C(C)(C)[C@@H]5CC[C@]43C)[C@@H]2C1	48
Cc1ccc(S(=O)(=O)Nc2ccc(O)c3ccccc23)c(C)c1	52
COC1=C(Br)C(=O)c2ncccc2C1=O	56
CCc1ccc(S(=O)(=O)NCCc2cn3ccccc3n2)s1	39
CSc1nc(N)nc2c1ncn2CC(=O)N[C@H](C)c1cccc2ccccc12	-55*
O=C(NNC(=S)Nc1ccc(Cl)c(Cl)c1)c1ccccn1	-57*
Oc1ccc(/C=N/Nc2ccnc3cc(Cl)ccc23)c(O)c1O	37
CC(C)(C)c1c(Cl)c(O)c(-c2ccccc2)c(=O)n1-c1ccccc1	36
Cc1cc(C)nc(/N=c2/ssnc2Cl)c1	-137*
CN(C)Cc1cc(O)c(CN(C)C)cc1O	47
CN1CCN(C2=C(Cl)C(=O)C(c3cnc(N4CCCCC4)s3)=C(Cl)C2=O)CC1	55
COCC(=O)OC1CCn2c1nc1c2C(=O)C(C)=C(NC(C)=O)C1=O (centres undefined)	68
CCc1ccc(S(=O)(=O)/N=C2/C=C(Sc3ncn[nH]3)C(=O)c3ccccc32)cc1	71
Cc1cc2nc3ccc(=[N+](C)C)cc-3sc2cc1N	47
CC(=O)Nc1ccc2cc3ccc(NC(C)=O)cc3nc2c1	43
CC(=NNC(=S)Nc1cccc(Cl)c1)c1ccccn1	-46*
COc1cccc2c1C(=O)C=C(C)C2=O	-43*
c1coc(-c2nc(-c3ccco3)c(-c3ccco3)nc2-c2ccco2)c1	68
COc1cc(/C=C2\SC(=S)N(c3cccnc3)C2=O)ccc1O	38
CN(c1ccc(C(=O)N2CCN(Cc3ccccc3)CC2)cc1)S(=O)(=O)c1ccccc1	-76*
CC(=O)Nc1ccc(NC2=C/C(=N/S(=O)(=O)c3cccs3)c3ccccc3C2=O)cc1	44
CC(CCC(C)C(C)(C)C)[C@@H]1CC[C@H]2C3C[C@H](OS(O)(=S)=S)[C@H]4C[C@H](OS(O)(=S)=S)[C@@H](OS(O)(=S)=S)C[C@]4(C)[C@H]3CC[C@]12C (stereo partly drawn) (tested in a mixture with another compound)	81
O=C(CN1CCCc2ccccc21)N/N=C/c1ccc(O)cc1O	-43*
COc1cc(/C=C2/C(=O)NN(c3ccc(Cl)c(Cl)c3)C2=O)cc([N+](=O)[O-])c1O	50
O=C1OC(c2ccc3ccccc3c2O)(c2ccc3ccccc3c2O)c2ccccc21	36
SMILES	HKDC1 act
Cc1cc(C)c(S(=O)(=O)/N=C2\C=C(Nc3ccc(C(=O)O)cc3)C(=O)c3ccccc32)c(C)c1	41
CCOC(=O)C1=C(O)c2ccccc2C(=O)/C1=C\c1ccc(CC)cc1	59
Cc1cc(O)c(-c2cc(O)c(C)cc2O)cc1O	45
O=C1C(Cl)=C(NCCc2ccccc2)C(=O)c2ccccc21	53
Cc1nn(-c2ccccc2)c(Cl)c1CN(C(=O)CCl)c1ccc(Cl)cc1	38
C/C(=N\NC(=O)c1cc(C2CC2)nc2ccccc12)c1ccc(O)cc1O	-44*
O=C1C=CC(=O)c2c(O)c(N3CCN(CCOCCO)CC3)c(Br)c(O)c21	46
COc1cc(/C=C2\SC(c3ccccc3)=NC2=O)cc(Cl)c1O	49
Cc1onc(-c2ccccc2)c1C(=O)NC(=S)NNC(=O)c1ccccc1O	-45*
Cc1sc(-c2ccccn2)nc1OC(=O)c1ccc(F)cc1F	-50*
O=C(Sc1nnc(-c2ccccc2)o1)N1c2ccccc2Sc2ccccc21	37
CC[n+]1c(/C=C2\Sc3ccccc3N2C)ccc2cccc(C)c21	-40*
Cc1nnc(N=c2ssnc2Cl)o1	-88*
O=C(O)c1ccc2ncsc2c1	41
CCNc1ccc(Br)cc(C(=O)/C=C/c2c(Cl)cccc2Cl)c1=O	37
O=[N+]([O-])c1ccc(N/N=C/c2ccc(O)c(O)c2O)c(S(=O)(=O)N2CCOCC2)c1	38
O=C(/C=C/c1cccc(Cl)c1)c1ccc([N+](=O)[O-])o1	61
CCCc1nc2c(c(=O)c3ccccc3n2C)c(=O)n1-c1ccc(F)cc1	51
CCn1c2ccccc2c2nc3cc(S(=O)(=O)N4CCOCC4)ccc3nc21	-61*
Cc1cc(C(=O)CCl)c(C)n1CCc1ccc(Cl)cc1	39
COCCN1C=C2C(=O)C(C)(OC(=O)CCC(=O)OC)C(=O)C(Br)=C2C=C1c1ccc(OC)cc1 (centres undefined)	38
O=C(CSc1nc(-c2ccc(F)cc2)nc2c1Cc1ccccc1O2)Nc1ccc(C(=O)O)cc1	44
CCCCC[C@H](O)/C=C/[C@@H]1[C@@H](C/C=C\CCCC(=O)OC)[C@@H](O)C[C@H]1O	77
COc1ccc(C2=CC3=C(Br)C(=O)C(C)(OC(=O)c4ccco4)C(=O)C3=CO2)cc1 (centres undefined)	42
Cn1c2ccccc2c2ccc3c(c21)C(=O)C=CC3=O	37
CC(C)c1ccc(S(=O)(=O)/N=C2/C=C(Sc3ncn[nH]3)C(=O)c3ccccc32)cc1	64
